Source: ChEMBL document CHEMBL1154249, “Semisynthesis and biological evaluation of abietane-type diterpenes. Revision of the structure of rosmaquinone” (J Nat Prod, 2009)
In brackets after ≈: the same amount, converted by molar mass.

Assays:
Staphylococcus aureus = experiment: Antibacterial activity against Staphylococcus aureus ATCC 6538 after 24 hrs by broth dilution assay; type: functional
[1] = test system: Staphylococcus epidermidis; experiment: Antibacterial activity against Staphylococcus epidermidis ATCC 14990 after 24 hrs by broth dilution assay; type: functional
Summary of the method: (§1)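 Microdilution in nutrient broth at 37 °C, about (1-5) × 10^5 cfu/mL inoculum, compounds in DMSO (≤1% v/v, matched DMSO controls), in triplicate. Growth followed by OD550. Wells without visible growth after 24 h on a rotary shaker were subcultured in duplicate onto nutrient agar and colonies counted after overnight incubation. MIC is the lowest concentration inhibiting growth at 24 h.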

Bacillus subtilis = experiment: Antibacterial activity against Bacillus subtilis ATCC 6051 after 24 hrs by broth dilution assay; type: functional
Bacillus cereus = experiment: Antibacterial activity against Bacillus cereus ATCC 21772 after 24 hrs by broth dilution assay; type: functional; settings: for MIC: Bacillus cereus, ATCC 21772, 24 h
Candida albicans [2] = experiment: Antibacterial activity against Candida albicans CECT 170 after 24 hrs by broth dilution assay; type: functional; settings: CECT 1039, 24 h, in the assay text read “CECT 1039” for “CECT 170”
Summary of the method: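 Yeast grown in Sabouraud liquid medium at 37 °C. Microdilution in triplicate, about (1-5) × 10^5 cfu/mL, DMSO ≤1% v/v with matched controls. OD550 followed. Clear wells at 24 h were plated in duplicate on Sabouraud agar and counted after overnight incubation. MIC is the lowest concentration inhibiting growth.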

Enterococcus faecalis = experiment: Antibacterial activity against Enterococcus faecalis ATCC 29212 after 24 hrs by broth dilution assay; type: functional; settings: ATCC 29212, 24 h
Summary of the method: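 Microdilution in brain heart infusion broth, shaken at 37 °C, about (1-5) × 10^5 cfu/mL start, DMSO ≤1% v/v with matched controls, in triplicate. OD550 read. Clear wells at 24 h were subcultured in duplicate onto brain heart infusion agar and counted after overnight incubation. MIC is the lowest concentration giving growth inhibition.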

[3] = test system: Mycolicibacterium smegmatis; experiment: Antibacterial activity against Mycobacterium smegmatis ATCC 19420 after 48 hrs by broth dilution assay; type: functional; settings: ATCC 19420, 48 h
Summary of the method: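 Brain heart infusion broth with 0.06% Tween 80, 37 °C on a rotary shaker, inoculum about (1-5) × 10^5 cfu/mL, DMSO ≤1% v/v with matched controls, in triplicate. OD550 monitored.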

Escherichia coli = experiment: Antibacterial activity against Escherichia coli ATCC 9637 after 24 hrs by broth dilution assay; type: functional; settings: ATCC 9637, 24 h; summary of the method: as §1
Proteus mirabilis = experiment: Antibacterial activity against Proteus mirabilis CECT 170 after 24 hrs by broth dilution assay; type: functional; settings: CECT 170, 24 h; summary of the method: as §1
Pseudomonas aeruginosa = experiment: Antibacterial activity against Pseudomonas aeruginosa AK958 after 24 hrs by broth dilution assay; type: functional; settings: AK958, 24 h; summary of the method: as §1
Salmonella = experiment: Antibacterial activity against Salmonella CECT 4569 after 24 hrs by broth dilution assay; type: functional; settings: CECT 4569, 24 h; summary of the method: as §1
HeLa [4] = experiment: Cytotoxicity against human HeLa cells at lag phase of growth after 48 hrs by MTT assay; type: functional, cell-based; settings: Homo sapiens, HeLa, 48 h; read-out: IC50
Summary of the method: (§2)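 Monolayers grown in DMEM with 5% fetal calf serum and penicillin-streptomycin at 37 °C, 5% CO2. 2×10^4 cells/well in lag or log phase were exposed for 48 h to a concentration series of compounds predissolved in DMSO. MTT formazan was dissolved in DMSO and read at 550 nm. IC50 taken from the curve; three independent experiments.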

HeLa [5] = experiment: Cytotoxicity against human HeLa cells at exponential phase of growth after 48 hrs by MTT assay; type: functional, cell-based; settings: Homo sapiens, HeLa, 48 h; read-out: IC50; summary of the method: as §2
A549 [6] = experiment: Cytotoxicity against human A549 cells at lag phase of growth after 48 hrs by MTT assay; type: functional, cell-based; settings: Homo sapiens, A549, 48 h; read-out: IC50; summary of the method: as §2
A549 [7] = experiment: Cytotoxicity against human A549 cells at exponential phase of growth after 48 hrs by MTT assay; type: functional, cell-based; settings: Homo sapiens, A549, 48 h; read-out: IC50; summary of the method: as §2
MCF7 [8] = experiment: Cytotoxicity against human MCF7 cells at lag phase of growth after 48 hrs by MTT assay; type: functional, cell-based; settings: Homo sapiens, MCF7, 48 h; read-out: IC50; summary of the method: as §2
MCF7 [9] = experiment: Cytotoxicity against human […] cells at exponential phase of growth after 48 hrs by MTT assay; type: functional, cell-based; settings: Homo sapiens, MCF7, 48 h; read-out: IC50; summary of the method: as §2
Vero [10] = experiment: Cytotoxicity against african green monkey Vero cells at lag phase of growth after 48 hrs by MTT assay; type: cell-based, Chlorocebus sabaeus; settings: Chlorocebus sabaeus, Vero, 48 h; read-out: IC50; summary of the method: as §2
Vero [11] = experiment: Cytotoxicity against african green monkey Vero cells at exponential phase of growth after 48 hrs by MTT assay; type: cell-based, Chlorocebus sabaeus; settings: Chlorocebus sabaeus, Vero, 48 h; read-out: IC50; summary of the method: as §2
HEp-2 [12] = experiment: Cytotoxicity against human Hep2 cells at lag phase of growth after 48 hrs by MTT assay; type: functional, cell-based; settings: Homo sapiens, HEp-2, 48 h; read-out: IC50; summary of the method: as §2
HEp-2 [13] = experiment: Cytotoxicity against human Hep2 cells at exponential phase of growth after 48 hrs by MTT assay; type: functional, cell-based; settings: Homo sapiens, HEp-2, 48 h; read-out: IC50; summary of the method: as §2
Candida albicans [14] = experiment: Antibacterial activity against Candida albicans CECT 1039 after 24 hrs by broth dilution assay
[15] = Staphylococcus aureus, ATCC 6538, 24 h, read-out: MIC
[16] = Staphylococcus epidermidis, ATCC 14990, 24 h, read-out: MIC
[17] = Bacillus subtilis, ATCC 6051, 24 h, read-out: MIC

| Structure (SMILES) | MIC (Staphylococcus aureus; [15]) [µg/mL] | MIC [1, 16] [µg/mL] | MIC (Bacillus subtilis; [17]) [µg/mL] | MIC (Bacillus cereus) [µg/mL] | MIC (Candida albicans [2]) [µg/mL] | MIC (Enterococcus faecalis) [µg/mL] | MIC [3] [µg/mL] | MIC (Escherichia coli) [µg/mL] | MIC (Proteus mirabilis) [µg/mL] | MIC (Pseudomonas aeruginosa) [µg/mL] | MIC (Salmonella) [µg/mL] | IC50 (HeLa [4]) [µM] | IC50 (HeLa [5]) [µM] | IC50 (A549 [6]) [µM] | IC50 (A549 [7]) [µM] | IC50 (MCF7 [8]) [µM] | IC50 (MCF7 [9]) [µM] | IC50 (Vero [10]) [µM] | IC50 (Vero [11]) [µM] | MIC (Staphylococcus aureus) [µg/mL] | other results |
| --- | --- | --- | --- | --- | --- | --- | --- | --- | --- | --- | --- | --- | --- | --- | --- | --- | --- | --- | --- | --- | --- |
| CC(C)C1=CC2=C(C(=O)C1=O)[C@@]13CCCC(C)(C)[C@@H]1[C@H](OC3=O)[C@H]2O [ROSMAQUINONE] | 20 (≈ 58.1 µM) | 40 (≈ 116 µM) | 8 (≈ 23.2 µM) | 10 (≈ 29 µM) | > 40 | > 40 | > 40 | > 40 | > 40 | > 40 | > 40 | > 60 | > 60 | > 60 | 28.8 | 39.5 | > 60 | > 60 | > 60 | – | – |
| C[C@H]1COC2=C1C(=O)C1=C(C2=O)[C@@]23CCCC(C)(C)[C@@H]2C[C@@H]1OC3=O | – | – | – | – | – | > 40 | > 40 | > 40 | > 40 | > 40 | > 40 | 50.3 | 17.5 | > 58.4 | 40.4 | 33 | 18.4 | > 58.4 | > 58.4 | >40 | MIC [1]: >40 µg/mL; MIC (Bacillus subtilis): >40 µg/mL; MI50 (Bacillus cereus): >40 µg/mL; IC50 (HEp-2 [12]): > 58.4 µM; IC50 (HEp-2 [13]): 39.8 µM; MIC (Candida albicans [14]): >40 µg/mL |
| C[C@H]1COc2c1cc1c(c2O)[C@@]23CCCC(C)(C)[C@@H]2C[C@@H]1OC3=O | – | – | – | – | – | > 40 | > 40 | > 40 | > 40 | > 40 | > 40 | 56.1 | 37.8 | > 60 | 51.5 | > 60 | > 60 | > 60 | > 60 | >40 | MIC [1]: >40 µg/mL; MIC (Bacillus subtilis): >40 µg/mL; MI50 (Bacillus cereus): >40 µg/mL; IC50 (HEp-2 [12]): > 60 µM; IC50 (HEp-2 [13]): > 60 µM; MIC (Candida albicans [14]): >40 µg/mL |
| CO[C@@H]1c2cc(C(C)C)c(O)c(O)c2[C@@]23CCCC(C)(C)[C@@H]2[C@@H]1OC3=O | > 40 | 20 (≈ 55.5 µM) | 20 (≈ 55.5 µM) | 20 (≈ 55.5 µM) | > 40 | > 40 | > 40 | > 40 | > 40 | > 40 | > 40 | 40.8 | > 60 | 35.6 | 50.8 | 23.3 | 41.1 | 36.7 | 33.9 | – | – |
| CC(C)c1cc2c(c(O)c1O)[C@@]13CCCC(C)(C)[C@@H]1[C@@H](O)[C@@H]2OC3=O [ISOROSMANOL] | 40 (≈ 115 µM) | 20 (≈ 57.7 µM) | 30 (≈ 86.6 µM) | 20 (≈ 57.7 µM) | > 40 | > 40 | > 40 | > 40 | > 40 | > 40 | > 40 | > 60 | > 60 | > 60 | 46 | 54.3 | 36.1 | > 60 | > 60 | – | – |
| CO[C@H]1c2cc(C(C)C)c(O)c(O)c2[C@@]23CCCC(C)(C)[C@@H]2[C@@H]1OC3=O | > 40 | 20 (≈ 55.5 µM) | > 40 | 20 (≈ 55.5 µM) | > 40 | > 40 | > 40 | > 40 | > 40 | > 40 | > 40 | 42.2 | > 60 | 42.5 | > 60 | 37.5 | 55.6 | 42.2 | 47.2 | – | – |
| CC(C)c1cc2c(c(O)c1O)[C@@]13CCCC(C)(C)[C@@H]1[C@H](OC3=O)[C@H]2O [ROSMANOL] | 20 (≈ 57.7 µM) | 10 (≈ 28.9 µM) | 10 (≈ 28.9 µM) | 20 (≈ 57.7 µM) | > 40 | > 40 | – | > 40 | > 40 | > 40 | > 40 | 20.2 | 51.4 | 43.4 | 27.7 | 17.1 | 15.3 | 19.9 | 36.4 | – | – |
| COC(=O)C1=C2C=C(C(C)C)COC2(O)[C@H]2OC(=O)[C@@]13CCCC(C)(C)[C@H]23 (some centres not stated) | – | – | – | – | – | > 40 | > 40 | > 40 | > 40 | > 40 | > 40 | > 60 | > 60 | > 60 | 39.4 | > 60 | 42.6 | > 60 | > 60 | >40 | MIC [1]: >40 µg/mL; MIC (Bacillus subtilis): >40 µg/mL; MI50 (Bacillus cereus): >40 µg/mL; IC50 (HEp-2 [12]): > 60 µM; IC50 (HEp-2 [13]): > 60 µM; MIC (Candida albicans [14]): >40 µg/mL |
